This is a sample that favours compounds with a hit; in the whole collection about 4.1% have one here.
FLuc stim CS: FLuc activators, initial screening, artefact control for FLuc-dependent activation tests, biochemical, ATPlite luminescence; ATPlite luciferase biochemical, 10 min; 0 = ATP-free wells, 1 = DMSO control; activation factor at 10 µM; 200,000 tested, under 10 active; AID 1027, 2008;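 active = luciferase activation factor, scaled between plate controls, of at least 2 with compound at 10 µM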
Target sequence (P08659 whole entry, looked up): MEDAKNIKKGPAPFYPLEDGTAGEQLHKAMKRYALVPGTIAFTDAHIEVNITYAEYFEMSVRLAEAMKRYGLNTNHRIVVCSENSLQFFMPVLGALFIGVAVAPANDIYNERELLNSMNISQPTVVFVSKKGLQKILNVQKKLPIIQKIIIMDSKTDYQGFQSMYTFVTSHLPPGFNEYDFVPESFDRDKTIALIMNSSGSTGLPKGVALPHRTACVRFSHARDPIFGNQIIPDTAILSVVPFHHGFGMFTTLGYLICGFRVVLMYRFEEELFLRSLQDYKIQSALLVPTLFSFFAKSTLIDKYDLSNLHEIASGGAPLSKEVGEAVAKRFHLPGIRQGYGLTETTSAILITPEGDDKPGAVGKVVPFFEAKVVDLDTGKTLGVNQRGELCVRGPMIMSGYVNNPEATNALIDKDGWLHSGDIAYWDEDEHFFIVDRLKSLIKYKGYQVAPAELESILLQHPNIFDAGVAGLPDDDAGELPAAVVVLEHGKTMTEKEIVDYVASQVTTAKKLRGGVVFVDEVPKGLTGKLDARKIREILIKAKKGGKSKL
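assay system = Luciferase/luciferin detection reagent, cell-free biochemical luciferase assay | also added = ATP substrate | times = 10 min post-reagent at room temperature | measured by = luminescence from luciferase reaction | measure = luciferase activation, seen as luminescence increase over controls | benchmarks = low control with PBS replacing ATP, high control enzyme plus ATP without compound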
NF-kB expr up: activators of NF-kB expression in neurons, primary screen, cell-based, HTS | human neuronal cells, NF-kB reporter expression; stronger effect = higher value | fold change at 12.5 µM | 190,000 compounds, 1.6% hits | AID 1239, 2008; in the data active = fold change above about 3.3
FLuc inh counter: firefly luciferase enzyme inhibitors, primary screen, artefact control for luciferase-based inhibitor screens, biochemical, luminescence, ATPLite; 200,000 compounds, 1.5% hits; 10 min; inhibition, % at 10 µM;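 active = inhibition above about 50% when tested at 10 µM, limit read from the data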
APP 5'UTR act: activators of APP 5'UTR luciferase reporter, primary screen, SH-SY5Y cells; SH-SY5Y APP 5'UTR luciferase reporter, luminescence; zero percent = DMSO vehicle wells; activation, % at 2 µM; 190,000 compounds, 1% hits; AID 1276, 2008;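 active = activation above a set limit, based on mean plus 3 SD of controls, cut at about 140% in these data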
STAT1 act: STAT1 signaling activators, primary screen, cell-based, HTS, luciferase reporter | NIH 3T3 STAT1-luciferase reporter, IFN-gamma, luminescence; 100% = IFN-gamma alone, no compound | activation (% of control), % at 5.5 µM | 200,000 compounds, 2.6% hits;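 active = activation above the screen-wide mean activation plus 3 SD, cut at about 130% in these data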
Large screens that a line does not name were inactive.

CCOc1ccc(NC(=O)CC(c2ccccc2)c2ccc(F)cc2)cc1 (stereo not drawn)	none
Clc1ccc(-c2nnc(N3CCCC3)nn2)cc1	NF-kB expr up 4.6, STAT1 act 137
COc1cccc(NC(=O)C(=O)NCc2ccncc2)c1	STAT1 act 128.6
Clc1ccc(OCc2cc(-c3ccccc3)no2)c(Cl)c1	NF-kB expr up 4.53, FLuc inh counter 51.4, APP 5'UTR act 187.8
Cc1cnc(C(=O)Nc2ccc(N3CCCCC3)cc2)cn1	FLuc inh counter 55, APP 5'UTR act 142, STAT1 act 135
COc1cccc(NC(=O)c2ccc(NC(=O)C(C)(C)C)cc2)c1	STAT1 act 136
CCN1CCCc2cc(CN(CCN3CCOCC3)C(=S)Nc3cccc(Cl)c3)ccc21	NF-kB expr up 8.13
CCN1CCN(c2cc3c(nn2)Oc2ccccc2N3C)CC1	none
O=C(Nc1ccc(S(=O)(=O)Nc2ncccn2)cc1)c1cccnc1	STAT1 act 134.3
CCOC(=O)c1c(Cc2cccc(Cl)c2)c[nH]c1C	none
Cc1ccc(-c2csc(C(C#N)=C3CCCC3)n2)cc1	none
Cc1ccc(C(=O)Nc2nnc(C3CCCCC3)s2)o1	NF-kB expr up 3.76, FLuc inh counter 52.5
C=CCC(NC(C)c1ccccc1)c1ccco1 (stereo not drawn)	none
CC(C)CN(C)Cc1c(C(=O)N2CCc3ccccc3C2)nc2ccc(Cl)cn12	NF-kB expr up 5.06
COc1ccccc1NC(=O)Cc1noc(CSc2n[nH]c(N)n2)n1	none
O=c1[nH][nH]c(=O)n1-c1ccccc1	none
C=CCN(C(=O)c1cccc(S(=O)(=O)N2CCN(C)CC2)c1)c1nc(-c2ccccc2)cs1	none
COC(=O)c1cccc(NC(=O)c2onc3c2CCCC3)c1	NF-kB expr up 10, FLuc inh counter 62, STAT1 act 150
CCOC(=O)c1cnn(-c2ccc(C)cc2)c1N	none
COc1ccc(-c2cc(-c3ccccc3)c(C#N)c(S(C)(=O)=O)n2)cc1	NF-kB expr up 6.34
Cc1cccc(NC(=O)c2ccc(OC3CSC3)cc2)c1	NF-kB expr up 3.8, FLuc inh counter 80, APP 5'UTR act 158
COc1ccc(OC)c(CC(NC(C)=O)C(=O)NC2CCN(c3cc(C)nc4ncnn34)CC2)c1 (stereo not drawn)	none
COc1cccc(/C=N/NC(=S)Nc2cccc(C(=O)O)c2)c1O	FLuc inh counter 61.8
COc1ccccc1/C=N\Nc1cn[nH]c(=O)c1Cl	NF-kB expr up 9.09
COc1ccc(C(=S)Nc2ccc(C)cc2)cc1	STAT1 act 132.8
c1ccc(-c2noc(-c3ccc4c(c3)OCO4)n2)nc1	FLuc inh counter 94.1
CCn1c(C)nc2cc(C(=O)N/N=C/c3ccccc3)ccc21	STAT1 act 145
CCOC(=O)c1[nH]c(C)c(C(=O)NCCC2=CCCCC2)c1C	none
CC(=O)Nc1ccc(S(=O)(=O)Nc2cccc(-c3csc(C)n3)c2)cc1	none (no result: NF-kB expr up)
Cc1nn(-c2ccccc2)c(Cl)c1/C=N/Nc1ccc(Cl)c(C(=O)O)c1	NF-kB expr up 10, FLuc inh counter 87
O=C(Nc1ccccc1)c1cc2n(n1)C(C(F)(F)F)CC(C1CC1)N2 (stereo not drawn)	STAT1 act 142.0
COc1cc(NC(=O)CN(C)C2CCCCC2)c(C)cc1[N+](=O)[O-]	none
COc1ccc(C(=O)N/N=C/c2ccc(SC)cc2)cc1	none
Nc1c(C(=O)c2ccc(Br)cc2)oc2ccccc12	none
O=C(NCCc1ccccc1)c1cc(-c2ccco2)on1	NF-kB expr up 5.78, STAT1 act 131.9
Cc1ccc(NC(=O)C(=O)NCC2CCCO2)cc1 (stereo not drawn)	STAT1 act 137
CS(=O)(=O)N1CCN(c2ccc(NC(=S)NC(=O)c3cccs3)cc2)CC1	none
CCc1ccc(NC(=S)/N=C(\N)Nc2nc(C)c3cc(CC)ccc3n2)cc1	none
CCOC(=O)c1ccc2nc(Nc3nc4ccc(F)cc4s3)sc2c1	none
O=C(Nc1nc2ccccc2[nH]1)C1CC1	none
CC(=O)COc1ccc2c3c(c(=O)oc2c1)CCCC3	none
CN=c1scc(-c2ccccc2Br)n1/N=C/c1ccc[nH]1	FLuc inh counter 53.5, APP 5'UTR act 174.2
COc1cc(/C=N/N(C)c2ccccc2)cc(Cl)c1O	none
O=C(Nc1nc2ccccc2[nH]1)c1ccc([N+](=O)[O-])cc1	FLuc inh counter 51, APP 5'UTR act 190
O=C(/C=C/c1ccco1)NCc1ccc2c(c1)OCO2	none
CC1N(C)c2cc(NC(=O)c3ccco3)ccc2C1(C)C (stereo not drawn)	STAT1 act 142.6
Cc1ccccc1Nc1nc2ccccc2s1	NF-kB expr up 5.6, STAT1 act 143
CCc1cccc2c(C(=O)COC(=O)c3ccccc3)c[nH]c12	STAT1 act 143.0
CCC(C)(C)NC(=O)/C=C/c1cccs1	none
Cc1ccc(Cn2ccc(NC(=O)c3cc(CC(C)C)on3)n2)cc1	none
COc1nc(-c2ccccc2)nnc1-c1ccccc1	NF-kB expr up 6.2, APP 5'UTR act 180, STAT1 act 156
O=C(NCC1CCCO1)C1c2ccccc2C(=O)N1C1CCCCCC1 (stereo not drawn)	none
NC(=O)c1ccsc1NC(=O)CSc1ccccc1F	none
O=C(Nc1ccc(N2CCCC2=O)cc1)c1cccc(F)c1	NF-kB expr up 5.4, STAT1 act 138
COc1cc(/C=N/Nc2ccc(C(=O)O)cc2)ccc1O	none
COc1ccccc1CNC(=O)CSc1ccsc1[N+](=O)[O-]	STAT1 act 136.8
COc1ccc(-c2nc(NC(=O)c3n[nH]c(=O)c4ccccc34)sc2C)cc1	none
Cn1c(N2CCC(C(N)=O)CC2)nc2c1c(=O)n(Cc1ccc(Br)cc1)c(=O)n2C	none (no result: FLuc stim CS, NF-kB expr up, FLuc inh counter)
CCN(CC)c1ccc(NC(=S)NC(=O)c2ccco2)cc1	STAT1 act 142.2
Cc1nc(-c2ccc3c(c2)OCCO3)cs1	none
Cc1nc2ccc(NC(=O)c3ccccc3)cc2s1	STAT1 act 131
Cc1cccc(OCCNc2cc(N3CCN(CCO)CC3)ccc2[N+](=O)[O-])c1	none
CCC(CC)c1nnc(NC(=O)Cc2ccccc2[N+](=O)[O-])s1	none
CCN(CC)S(=O)(=O)c1cccc(C(=O)N/N=C(\C)c2cccs2)c1	STAT1 act 129
CCC(C)[C@H](NC(=O)NCC1CCCO1)C(=O)OC (stereo partly drawn)	none
O=c1c2ccccc2nc(/C=C/c2ccc([N+](=O)[O-])cc2)n1CCCO	none
C/C(=N\N1CCN(C2c3ccccc3-c3ccccc32)CC1)c1cccnc1	none
CC(NC(=O)Cc1cccs1)C(c1cccs1)N1CCN(c2ccccc2F)CC1 (stereo not drawn)	none
O=C(CCc1nnc(Cc2c[nH]c3ccccc23)o1)NCC1CC12CCCCC2 (stereo not drawn)	none
